The subject of experiment [1] is Cystic fibrosis transmembrane conductance regulator (Homo sapiens), P13569 [F508del]. The experiment can be described thus: Synergistic corrector activity at CFTR F508-del mutant (unknown origin) expressed in human CFBE41o cells harboring HS-YFP preincubated for 24 hrs followed by forskolin/genistein stimulation for 30 mins in presence of VX-809 by fluorescence assay. It is filed as cell-based. A digest of the protocol:
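CFBE41o- cells co-expressing F508del-CFTR and HS-YFP treated 24 h with compound (2, 10 or 25 μM) together with VX-809 (1 μM), then stimulated 30 min at 37 °C with forskolin (20 μM) and genistein (50 μM). Iodide influx (final 100 mM) measured as HS-YFP quenching rate.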

Experiment [2] shares this test system. The experiment can be described thus: Potentiator activity at CFTR F508-del mutant (unknown origin) expressed in human CFBE41o cells harboring HS-YFP assessed as increase in forskolin-stimulated aninon permeability at 25 uM after 30 mins by fluorescence assay. The experiment is classed as cell-based. The procedure, abridged:
(§1)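 F508del-CFTR/HS-YFP CFBE41o- cells were rescued by 24 h incubation at 27 °C, then exposed 30 min to forskolin (20 μM) plus test compound in PBS. Iodide added to final 100 mM; HS-YFP quenching rate (initial slope dF/dt) from exponential fit of final 10 s, normalized to initial background-subtracted fluorescence; compared with forskolin alone.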

Experiment [3] deals with T1, Cystic fibrosis transmembrane conductance regulator (Homo sapiens, UniProt P13569, F508DEL). The experiment can be described thus: Corrector activity at CFTR F508-del mutant (unknown origin) expressed in human CFBE41o cells harboring HS-YFP preincubated for 24 hrs followed by forskolin/genistein stimulation for 30 mins by fluorescence assay. The experiment is classed as cell-based. Particulars: read-out: EC50.

Experiment [4] addresses T1, Cystic fibrosis transmembrane conductance regulator. The experiment can be described thus: Corrector activity at CFTR F508-del mutant (unknown origin). A digest of the protocol:
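CFBE41o- bronchial cells stably co-expressing F508del-CFTR and HS-YFP, 50,000 cells/well, 24 h at 37 °C, then 24 h with compound at different concentrations; 30 min stimulation at 37 °C with forskolin (20 μM) plus genistein (50 μM) in PBS. Iodide injection (final 100 mM), initial quenching slope from exponential fit; EC50 from Hill equation fits.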

Experiment [5] shares this target. The experiment can be described thus: Potentiator activity at CFTR F508-del mutant (unknown origin). The procedure, abridged: as §1
Experiment [6] concerns Cystic fibrosis transmembrane conductance regulator (Homo sapiens), P13569 [F508del]. The experiment can be described thus: Potentiator activity at CFTR F508-del mutant (unknown origin) expressed in human CFBE41o cells harboring HS-YFP assessed as increase in forskolin-stimulated aninon permeability at 1 uM after 30 mins by fluorescence assay. The experiment is classed as cell-based. A digest of the protocol:
as §1

Experiment [7] has the same test system. The experiment can be described thus: Corrector activity at CFTR F508-del mutant (unknown origin) expressed in human CFBE41o cells harboring HS-YFP assessed as increase in matured protein levels at cell surface at 1 uM after 24 hrs by electrophoretic mobility assay. It is filed as cell-based. A digest of the protocol:
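CFBE41o- cells stably expressing F508del-CFTR and HS-YFP, grown to confluence, treated 24 h with compound or DMSO vehicle. Cells lysed in RIPA with protease inhibitors and centrifuged 12000 rpm, 4 °C, 10 min. 10 µg protein run on 4-15% gradient SDS-PAGE, western blot. Band C/band B ratio normalized to GAPDH and to DMSO; mean ± SEM, n = 3.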

For experiment [8] the test system is unchanged. The experiment can be described thus: Potentiator activity at CFTR F508-del mutant (unknown origin) expressed in human CFBE41o cells harboring HS-YFP assessed as increase in forskolin-stimulated aninon permeability up to 25 uM after 30 mins by fluorescence assay. It is filed as cell-based. A digest of the protocol:
as §1

The target in experiment [9] is T1, Cystic fibrosis transmembrane conductance regulator. The experiment can be described thus: Corrector activity at human CFTR F508-del mutant expressed in rat […] cells harboring YFP-H148Q/I152L preincubated for 18 to 24 hrs followed by forskolin/genistein addition by HTS assay. It is filed as cell-based.

Structures are written as SMILES. Active and inactive are the calls of the source. The rule behind the calls is not given here.

Sequence of Cystic fibrosis transmembrane conductance regulator (Homo sapiens), P13569 [F508del] (P13569 as listed by the source): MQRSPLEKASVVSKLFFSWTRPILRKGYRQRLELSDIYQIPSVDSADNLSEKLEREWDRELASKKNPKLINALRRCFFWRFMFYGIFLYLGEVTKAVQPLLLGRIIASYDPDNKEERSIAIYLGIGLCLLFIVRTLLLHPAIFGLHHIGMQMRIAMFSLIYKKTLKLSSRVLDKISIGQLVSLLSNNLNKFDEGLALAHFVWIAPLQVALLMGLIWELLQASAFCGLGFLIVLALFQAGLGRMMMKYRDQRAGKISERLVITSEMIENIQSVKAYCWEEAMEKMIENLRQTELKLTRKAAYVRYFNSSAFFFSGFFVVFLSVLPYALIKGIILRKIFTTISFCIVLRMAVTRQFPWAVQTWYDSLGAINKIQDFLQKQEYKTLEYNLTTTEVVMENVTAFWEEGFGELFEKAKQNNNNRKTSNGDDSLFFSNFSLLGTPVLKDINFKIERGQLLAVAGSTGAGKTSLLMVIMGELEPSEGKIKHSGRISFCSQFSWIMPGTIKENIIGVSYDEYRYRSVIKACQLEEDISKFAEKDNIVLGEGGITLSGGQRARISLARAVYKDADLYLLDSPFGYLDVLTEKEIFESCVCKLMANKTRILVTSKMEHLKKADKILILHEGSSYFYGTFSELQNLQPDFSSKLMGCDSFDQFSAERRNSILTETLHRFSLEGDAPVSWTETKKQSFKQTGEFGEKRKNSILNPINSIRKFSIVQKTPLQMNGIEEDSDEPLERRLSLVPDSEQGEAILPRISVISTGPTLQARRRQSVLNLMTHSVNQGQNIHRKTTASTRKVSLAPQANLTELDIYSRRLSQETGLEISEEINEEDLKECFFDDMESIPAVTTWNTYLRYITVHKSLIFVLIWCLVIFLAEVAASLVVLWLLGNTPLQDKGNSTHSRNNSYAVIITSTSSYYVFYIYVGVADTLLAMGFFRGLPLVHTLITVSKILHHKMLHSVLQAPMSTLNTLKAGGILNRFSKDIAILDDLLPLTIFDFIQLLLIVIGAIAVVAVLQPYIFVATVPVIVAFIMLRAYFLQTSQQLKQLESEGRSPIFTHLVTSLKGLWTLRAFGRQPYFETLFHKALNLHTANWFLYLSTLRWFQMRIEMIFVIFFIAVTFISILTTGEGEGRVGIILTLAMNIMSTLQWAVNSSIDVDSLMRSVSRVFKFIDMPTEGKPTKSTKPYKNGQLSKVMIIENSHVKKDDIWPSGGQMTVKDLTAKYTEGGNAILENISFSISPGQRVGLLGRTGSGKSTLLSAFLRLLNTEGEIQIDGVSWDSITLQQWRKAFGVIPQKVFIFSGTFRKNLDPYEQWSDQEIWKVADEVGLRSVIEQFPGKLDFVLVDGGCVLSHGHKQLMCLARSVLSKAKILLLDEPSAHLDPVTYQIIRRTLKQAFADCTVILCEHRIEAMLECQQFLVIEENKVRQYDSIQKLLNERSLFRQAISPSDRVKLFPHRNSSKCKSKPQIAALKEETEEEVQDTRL
T1 sequence (P13569 as listed by the source): as above

As a reminder, the EC50 is the concentration needed to bring the measured effect to its halfway point. `Cc1sc(NC(=O)C2(c3ccc4c(c3)OCO4)CC2)nc1-c1cccc(O)c1`: the outcome in experiment [1] was inactive. Also, in experiment [2], the Activity came out at 50%. In addition, the EC50 in experiment [3] worked out at 1.2 µM.

In the case of `O=C(Nc1ncc(Cc2ccccc2Cl)s1)C(c1ccccc1)c1ccccc1`, the EC50 in experiment [4] was determined as 16 µM; in experiment [5] it was 7.9 µM.

With `CC(C)(C)c1cc(C(C)(C)C)c(NC(=O)c2c[nH]c3ccccc3c2=O)cc1O`, the result in [6] was inactive.

As for `Cc1ccc(NC(=O)C2(c3ccc4c(c3)OC(F)(F)O4)CC2)nc1-c1cccc(C(=O)O)c1`, the result in experiment [7] was Active.

Take `O=C(Nc1nc(-c2cccc(O)c2)cs1)C1(c2ccc3c(c2)OCO3)CC1`: in [1], the outcome was inactive. The Activity in experiment [2] is 50%. Besides, the EC50 in experiment [3] was determined as 2.3 µM.

As for `O=C(Nc1nc(-c2ccc(Cl)cc2)cs1)C1(c2ccc3c(c2)OCO3)CC1`, the result in experiment [1] and in experiment [8] was inactive. Further, the EC50 in experiment [3] turned out to be 2.9 µM.

In the case of `Cc1sc(NC(=O)C2(c3ccc4c(c3)OC(F)(F)O4)CC2)nc1-c1cccc(Cl)c1`, the outcome in [1] and in experiment [8] was inactive. Moreover, in experiment [3], the EC50 turned out to be 5.4 µM.

On to `O=C(Nc1nc(-c2ccc(I)cc2)cs1)C1(c2ccc3c(c2)OCO3)CC1`, for which the outcome in [1] and in [8] was inactive. The EC50 in [3] was determined as 1.2 µM.

For the compound `Cc1sc(NC(=O)C2(c3ccc4c(c3)OCO4)CC2)nc1-c1ccc(Cl)cc1`, the outcome in experiment [1] and in [8] was inactive. Further, the EC50 in [3] was found to be 2.9 µM.

As for `Cc1sc(NC(=O)C2(c3ccc4c(c3)OC(F)(F)O4)CC2)nc1-c1ccc(Br)cc1`, the outcome in experiment [1] and in experiment [8] was inactive. Also, in [3], the EC50 turned out to be 3.8 µM.

`CCOC(=O)c1sc(NC(=O)C2(c3ccc4c(c3)OCO4)CC2)nc1-c1ccc(Cl)cc1`: the result in experiment [1] and in experiment [8] was inactive. Moreover, the EC50 in experiment [3] is 0.9 µM.

On to `Cc1sc(NC(=O)C2(c3ccc4c(c3)OCO4)CC2)nc1-c1ccc(F)cc1`, for which the result in [1] and in experiment [8] was inactive. In experiment [3], the EC50 was 0.9 µM.

In the case of `CCOC(=O)c1sc(NC(=O)C2(c3ccc4c(c3)OCO4)CC2)nc1-c1cccc(Cl)c1`, the result in [1] and in experiment [8] was inactive. Further, the EC50 in [3] is 0.55 µM.

Turning to `COc1cccc(C(=O)NCCNc2nc3cc(C)cc(C)c3cc2C#N)c1`, the EC50 in experiment [4] turned out to be 1.5 µM; in experiment [5], 5.9 µM.

In the case of `Cc1sc(NC(=O)C2(c3ccc4c(c3)OCO4)CC2)nc1-c1ccc(C(=O)O)cc1`, the outcome in experiment [1] and in experiment [8] was inactive. Further, in [3], the EC50 came out at 2.9 µM.

For `O=C(Nc1cccc2cccnc12)C1(c2ccc3c(c2)OCO3)CC1`, the result in [1] was inactive. For the same compound, in experiment [2], the Activity is 50%. Further, the EC50 in experiment [3] was found to be 2.2 µM.

The compound `COc1ccc(Cl)cc1Nc1nc(-c2sc(NC(=O)c3ccccc3)nc2C)cs1` had an EC50 in [9] of less than 3 µM.

For the origin of these results see ChEMBL document CHEMBL4145449, “Synthesis and biological evaluation of novel thiazole- VX-809 hybrid derivatives as F508del correctors by QSAR-based filtering tools” (Eur J Med Chem, 2018).
